Laboratory results taken from ChEMBL document CHEMBL4350966 (J Med Chem, 2019).

Key:
fMet-Leu-Phe receptor [1] = biological target: T1, fMet-Leu-Phe receptor (Homo sapiens, UniProt P21462); assay: Biased agonist activity at human FPR1 expressed in FlpIn-CHO cells assessed as intracellular calcium mobilization by Fluo-4-AM dye based fluorescence assay; format: functional, cell-based
T1 sequence (P21462 whole entry): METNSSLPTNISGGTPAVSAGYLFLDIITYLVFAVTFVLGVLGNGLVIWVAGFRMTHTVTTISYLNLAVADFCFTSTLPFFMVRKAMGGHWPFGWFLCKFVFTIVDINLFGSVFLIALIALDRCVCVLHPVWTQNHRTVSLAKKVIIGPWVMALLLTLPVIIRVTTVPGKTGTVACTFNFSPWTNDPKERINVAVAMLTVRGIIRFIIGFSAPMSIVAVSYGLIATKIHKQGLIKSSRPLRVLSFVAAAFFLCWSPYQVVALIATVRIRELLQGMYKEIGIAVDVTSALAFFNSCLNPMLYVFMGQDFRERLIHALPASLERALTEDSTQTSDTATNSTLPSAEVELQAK
How it was run: (§1)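 Agonist transduction coefficients (Log(τ/KA)) for each signaling output estimated with an extension of the Black-Leff operational model. Values normalized to a reference ligand and to Ca2+ mobilization as reference pathway, giving ΔLog(τ/KA) and Log(bias factors). Data are mean ± SEM of 4 independent experiments, each performed in duplicate.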

fMet-Leu-Phe receptor [2] = biological target: T1, fMet-Leu-Phe receptor; assay: Biased agonist activity at human FPR1 expressed in FlpIn-CHO cells assessed as stimulation of ERK1/2 phosphorylation measured after 7 mins by Alphascreen assay; format: cell-based; how it was run: as §1
[3] = Kinetic solubility of the compound at pH 6.5; format: physicochemical; conditions: buffer, read-out: Kinetic_solubility
How it was run: (§2)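 Kinetic solubility measured by nephelometry at pH 2.0 and pH 6.5; reported in μg/mL.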

[4] = Intrinsic clearance in mouse liver microsomes assessed per mg protein; format: ADME, Microsome
How it was run: (§3)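 Intrinsic clearance measured in vitro in mouse and human liver microsomes; reported as μL/min/mg protein.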

[5] = biological target: T2, N-formyl peptide receptor 2 (Homo sapiens, UniProt P25090); assay: Biased agonist activity at human FPR2 expressed in FlpIn-CHO cells assessed as stimulation of ERK1/2 phosphorylation measured after 7 mins by Alphascreen assay; format: cell-based; how it was run: as §1
T2 sequence (P25090 whole entry): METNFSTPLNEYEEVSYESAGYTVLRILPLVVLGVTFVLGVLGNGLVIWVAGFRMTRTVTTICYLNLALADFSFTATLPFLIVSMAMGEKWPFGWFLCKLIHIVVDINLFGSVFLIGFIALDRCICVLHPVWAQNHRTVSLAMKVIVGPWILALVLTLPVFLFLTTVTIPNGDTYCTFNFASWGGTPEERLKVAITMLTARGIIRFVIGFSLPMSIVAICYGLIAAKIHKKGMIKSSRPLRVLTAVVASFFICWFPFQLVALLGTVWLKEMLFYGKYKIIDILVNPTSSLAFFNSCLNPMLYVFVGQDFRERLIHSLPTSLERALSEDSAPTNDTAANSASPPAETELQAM

[6] = Lipophilicity, log P of the compound by chromatographic method; format: physicochemical
How it was run: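 Lipophilicity ([…]) measured chromatographically.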

[7] = biological target: T2, N-formyl peptide receptor 2; assay: Biased agonist activity at human FPR2 expressed in FlpIn-CHO cells assessed as intracellular calcium mobilization by Fluo-4-AM dye based fluorescence assay; format: functional, cell-based; how it was run: as §1
[8] = Kinetic solubility of the compound at pH 2; format: physicochemical; conditions: buffer, read-out: Kinetic_solubility; how it was run: as §2
[9] = Protein binding in human plasma by chromatographic method; format: ADME, cell-free; conditions: read-out: PPB (converted)
How it was run: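 Human plasma protein binding estimated by a chromatographic method; reported as percent bound.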

[10] = biological target: T3, fMet-Leu-Phe receptor (Homo sapiens) (UniProt P21462); assay: Bias factor, transduction co-efficient for biased agonist activity at human FPR1 expressed in FlpIn-CHO cells assessed as stimulation of ERK1/2 phosphorylation relative to 1-(4-chlorophenyl)-3-(5-isopropyl-1-methyl-3-oxo-2-phenyl-2,3-dihydro-1H-pyrazol-4-yl)urea to transduction co-efficient for …; format: functional, cell-based
T3 sequence (whole entry): T1 sequence (P21462 whole entry)

[11] = Intrinsic clearance in human liver microsomes assessed per mg protein; format: ADME, Microsome; how it was run: as §3

SMILES | EC50 (fMet-Leu-Phe receptor [1]; read-out: pEC50 (converted)) | EC50 (fMet-Leu-Phe receptor [2]; read-out: pEC50 (converted)) | other results
Cc1cc(Cc2ccccc2F)c(=O)n(C(C)C(=O)Nc2ccc(Br)cc2)n1 (stereo not drawn) | > 100 µM |  | 
COc1ccccc1Cc1cc(C)nn(C(C(=O)Nc2ccc(Cl)cc2)C2CC2)c1=O (stereo not drawn) | > 100 µM | > 100 µM | 
COc1ccccc1Cc1cc(C)nn(CC(=O)Nc2ccc(Cl)cc2Cl)c1=O | > 100 µM | > 100 µM | 
COc1cccc(Cc2cc(C)nn(C(C)C(=O)Nc3ccc(F)cc3)c2=O)c1 (stereo not drawn) | > 100 µM |  | 
COc1cccc(Cc2cc(C)nn(CC(=O)Nc3ccc(Cl)cc3)c2=O)c1OC | 0.224 µM | 0.17 µM | 
CCC(C(=O)Nc1ccc(Cl)cc1)n1nc(C)cc(Cc2ccccc2OC)c1=O (stereo not drawn) | > 100 µM | 1.86 µM | 
COc1ccccc1Cc1cc(C)nn(CC(=O)Nc2ccccc2C#N)c1=O | > 100 µM | > 100 µM | 
CCCCC(C(=O)Nc1ccc(Cl)cc1)n1nc(C)cc(Cc2cccc(OC)c2)c1=O (stereo not drawn) | 5.25 µM | 0.126 µM | 
CCc1ccc(NC(=O)Cn2nc(C)cc(Cc3ccccc3OC)c2=O)cc1 | > 100 µM |  | 
COc1ccccc1Cc1cc(C)nn(CC(=O)Nc2ccccc2Cl)c1=O | > 100 µM | > 100 µM | 
COc1cccc(Cc2cc(C)nn(C(C)C(=O)Nc3ccccc3Cl)c2=O)c1 (stereo not drawn) | > 100 µM | > 100 µM | 
COc1cccc(Cc2cc(C)nn(C(C)C(=O)Nc3ccc(Cl)cc3)c2=O)c1OC (stereo not drawn) | 0.155 µM | 0.145 µM | 
COc1ccccc1Cc1cc(C)nn(CC(=O)Nc2ccc(OC(F)(F)F)cc2)c1=O | > 100 µM | > 100 µM | 
COc1ccccc1Cc1cc(C)nn(CC(=O)Nc2cccc(Cl)c2)c1=O | > 100 µM | > 100 µM | 
Cc1cc(Cc2ccc(F)cc2)c(=O)n(CC(=O)Nc2c(F)cc(F)cc2[N+](=O)[O-])n1 | > 100 µM | > 100 µM | 
COc1cccc(Cc2cc(C)nn(C(C)C(=O)Nc3cccc(F)c3)c2=O)c1 (stereo not drawn) | > 100 µM |  | 
Cc1cc(Cc2cccc(F)c2)c(=O)n(C(C)C(=O)Nc2ccc(Br)cc2)n1 (stereo not drawn) | > 100 µM |  | 
COc1cccc(Cc2cc(C)nn(CC(=O)Nc3ccc(Cl)cc3F)c2=O)c1 | > 100 µM | 5.62 µM | 
CCCCC(C(=O)Nc1ccc(Br)cc1)n1nc(C)cc(Cc2cccc(OC)c2)c1=O (stereo not drawn) | 11.5 µM | 0.148 µM | 
CCCCC(C(=O)Nc1ccc(Cl)cc1)n1nc(C)cc(Cc2ccccc2OC)c1=O (stereo not drawn) |  |  | solubility kinetic [3]: < 0.78 µg/mL; microsomal CLint [4]: 233 µL/min/mg; EC50 [5]: 0.0708 µM; logP [6]: 5.2; EC50 [7]: 0.0513 µM; EC50 (fMet-Leu-Phe receptor [1]): 0.891 µM; solubility kinetic [8]: < 0.78 µg/mL; fraction unbound [9]: 0.016; fold change (FC) [10]: 20; EC50 (fMet-Leu-Phe receptor [2]; read-out: EC50): 0.083 µM
COc1cccc(OC)c1Cc1cc(C)nn(CC(=O)Nc2ccc(Cl)cc2)c1=O | 2.82 µM | 2.63 µM | 
COc1ccccc1Cc1cc(C)nn(C(C(=O)Nc2ccc(Cl)cc2)C(C)C)c1=O (stereo not drawn) | > 100 µM | 2.82 µM | 

SMILES | EC50 (fMet-Leu-Phe receptor [1]; read-out: pEC50 (converted)) | EC50 (fMet-Leu-Phe receptor [2]; read-out: pEC50 (converted)) | other results
COc1ccc(OC)c(Cc2cc(C)nn(CC(=O)Nc3ccc(Cl)cc3)c2=O)c1 | 6.31 µM |  | 
Cc1cc(Cc2ccc(F)cc2)c(=O)n(CC(=O)Nc2ccc(Br)cc2[N+](=O)[O-])n1 | > 100 µM | > 100 µM | 
CCCCC(C(=O)Nc1ccc(Cl)cc1)n1nc(C)cc(Cc2cccc(OC)c2OC)c1=O (stereo not drawn) | 0.055 µM | 0.0933 µM | EC50 [5]: 0.0617 µM; EC50 [7]: 0.0525 µM
COc1ccccc1Cc1cc(C)nn(C(C)C(=O)Nc2ccc(Cl)cc2)c1=O (stereo not drawn) | 17.4 µM | 1.38 µM | 
Cc1cc(Cc2ccc(F)cc2)c(=O)n(C(C)C(=O)Nc2ccc(Br)cc2)n1 (stereo not drawn) | > 100 µM |  | 
COc1ccccc1Cc1cc(C)nn(C(C)C(=O)Nc2ccc(Br)cc2)c1=O (stereo not drawn) | > 100 µM |  | 
COc1cccc(Cc2cc(C)nn(C(C)C(=O)Nc3ccccc3F)c2=O)c1 (stereo not drawn) | > 100 µM | > 100 µM | 
CCCC(C(=O)Nc1ccc(Cl)cc1)n1nc(C)cc(Cc2ccccc2OC)c1=O (stereo not drawn) | 9.77 µM | 6.31 µM | 
CCCCC(C(=O)Nc1ccc(Br)cc1)n1nc(C)cc(Cc2ccccc2OC)c1=O (stereo not drawn) | > 100 µM | 0.331 µM | 
COc1ccccc1Cc1cc(C)nn(CC(=O)Nc2ccc(C#N)cc2)c1=O | > 100 µM | > 100 µM | 
COc1ccccc1Cc1cc(C)nn(CC(=O)Nc2ccc(Cl)cc2)c1=O | > 100 µM |  | 
COc1cccc(Cc2cc(C)nn(CC(=O)Nc3c(F)cc(Cl)cc3F)c2=O)c1 | > 100 µM | > 100 µM | 
COc1ccc(NC(=O)Cn2nc(C)cc(Cc3ccccc3OC)c2=O)cc1 | > 100 µM |  | 
COc1ccc(Cc2cc(C)nn(C(C)C(=O)Nc3ccc(Br)cc3)c2=O)cc1 (stereo not drawn) | > 100 µM |  | 
COc1cccc(Cc2cc(C)nn(C(C)C(=O)Nc3ccc(Cl)cc3)c2=O)c1 (stereo not drawn) | 6.17 to 25.1 µM |  | solubility kinetic [3]: < 1.6 µg/mL; EC50 [5]: 9.55 µM; logP [6]: 4; EC50 [7]: > 100 µM; solubility kinetic [8]: < 1.6 µg/mL; fraction unbound [9]: 0.026; microsomal CLint [11]: 273 µL/min/mg
COc1ccccc1Cc1cc(C)nn(CC(=O)Nc2c(F)cc(Cl)cc2F)c1=O | > 100 µM | > 100 µM | 
CCCCC(C(=O)Nc1ccc(Cl)cc1)n1nc(C(F)(F)F)cc(Cc2ccccc2OC)c1=O (stereo not drawn) | > 100 µM | > 100 µM | 
COc1ccccc1Cc1cc(C)nn(CC(=O)Nc2ccc(Cl)cc2F)c1=O | > 100 µM | > 100 µM | 
COc1cccc(Cc2cc(C)nn(C(C)C(=O)Nc3cccc(Cl)c3)c2=O)c1 (stereo not drawn) | > 100 µM | > 100 µM | 
CCCCC(C(=O)Nc1ccc(Br)cc1)n1nc(C)cc(Cc2cccc(OC)c2OC)c1=O (stereo not drawn) | 0.00646 µM | 0.245 µM | 
COc1ccccc1Cc1cc(C)nn(CC(=O)Nc2cccc(C#N)c2)c1=O | > 100 µM | > 100 µM | 
COc1ccccc1Cc1cc(C(F)(F)F)nn(CC(=O)Nc2ccc(Cl)cc2)c1=O | > 100 µM | > 100 µM | 
